Active and inactive are the calls of the source. No cut-off for these calls is given here.

Experimental findings from ChEMBL document CHEMBL1772946, “Identification and initial SAR of silybin: an Hsp90 inhibitor” (Bioorg Med Chem Lett, 2011) are described below.

For one assay, the system named is SK-BR-3. Kind of assay: Antiproliferative activity against estrogen receptor-deficient human SKBR3 cells expressing HER2. Type of assay: functional. The method in brief:
(§1)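 Cell proliferation assay against SKBr3 (ER-negative, HER2-overexpressing) and MCF-7 (ER-positive) breast cancer cells. Values are mean ± standard deviation of at least two separate experiments, each performed in triplicate.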

A further assay concerns MCF7. Kind of assay: Antiproliferative activity against human MCF7 cells expressing estrogen receptor. Type of assay: functional. The method in brief:
as §1

Assay [1] concerns the target T1, Heat shock protein HSP90 (Homo sapiens) (UniProt P07900+P08238). Kind of assay: Inhibition of Hsp90 in human MCF7 cells assessed as Hsp90 degradation at 50 to 1000 uM by Western blot analysis. It counts as cell-based. For orientation: A western blot detects proteins with antibodies after separation by electrophoresis.
The target of assay [2] is T1, Heat shock protein HSP90 (Homo sapiens). Kind of assay: Inhibition of Hsp90 in human MCF7 cells assessed as Raf degradation at 50 to 1000 uM by Western blot analysis. Type of assay: cell-based.
The target in assay [3] is T2, Heat shock protein HSP 90 (Oryctolagus cuniculus) (UniProt P11500).
T2 sequence (whole entry): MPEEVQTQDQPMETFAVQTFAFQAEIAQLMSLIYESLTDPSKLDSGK
Kind of assay: Inhibition of Hsp90-dependent activation of [35S]-labeled His-tagged […] in rabbit reticulocyte lysate by anti-His-tag pull down assay.

Assay [4] addresses T1, Heat shock protein HSP90 (Homo sapiens). Kind of assay: Inhibition of Hsp90 in human MCF7 cells assessed as Her2 degradation at 50 to 1000 uM by Western blot analysis. Type of assay: cell-based.
For assay [5], the target named is T2, Heat shock protein HSP 90 (Oryctolagus cuniculus). Kind of assay: Inhibition of Hsp90-dependent activation of [35S]-labeled His-tagged […] in rabbit reticulocyte lysate at 2 mM by anti-His-tag pull down assay.
Assay [6] shares this target. Kind of assay: Inhibition of Hsp90-dependent maturation of [35S]-labeled His-tagged […] in rabbit reticulocyte lysate at 2 mM by anti-His-tag pull down assay.
A further assay is filed under the species Oryctolagus cuniculus. Kind of assay: Inhibition of Hsp90/Cdc37 interaction with [35S]-labeled His-tagged […] in rabbit reticulocyte lysate at 2 mM by Western blot analysis.
In assay [7] the target is T1, Heat shock protein HSP90 (Homo sapiens). Kind of assay: Inhibition of Hsp90 in human MCF7 cells assessed as Akt degradation at 50 to 1000 uM by Western blot analysis. Type of assay: cell-based.
Assay [8] concerns the target T2, Heat shock protein HSP 90 (Oryctolagus cuniculus). As to conditions: 1 ug/ml.
Assay [9] has the same target. The note with it: 1 ug/ml. The source holds these as a separate data set.
Assay [10] concerns the target T1, Heat shock protein HSP90 (Homo sapiens). Kind of assay: Inhibition of Hsp90 in human MCF7 cells assessed as Her2 degradation after 24 hrs by Western blot analysis. Type of assay: cell-based. The method in brief: (§2)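 MCF-7 breast cancer cells were treated for 24 h with a range of compound concentrations. Cell lysates were probed by Western blot for Her2, Raf, Akt and Hsp90, with actin as a non-client control.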

Assay [11] shares this target. Kind of assay: Inhibition of Hsp90 in human MCF7 cells assessed as degradation after 24 hrs by Western blot analysis.
For assay [12] the target is unchanged. Kind of assay: Inhibition of Hsp90 in human MCF7 cells assessed as Akt degradation after 24 hrs by Western blot analysis. Type of assay: cell-based. The method in brief:
as §2

For assay [13] the target is unchanged. Kind of assay: Inhibition of Hsp90 in human MCF7 cells assessed as Raf degradation after 24 hrs by Western blot analysis. Type of assay: cell-based. The method in brief: as §2

As to `COc1cc(C2Oc3cc([C@H]4Oc5cc(O)cc(O)c5C(=O)[C@@H]4O)ccc3OC2CO)ccc1O` (stereo in doubt; 24) [SILIBININ], the Activity in the assay on SK-BR-3 is 196.3 µM; in the assay on MCF7, 196.4 µM.
Regarding `COc1cc(C2Oc3cc(/C=C/C(=O)c4ccccc4O)ccc3OC2CO)ccc1O` (configuration not stated), the Activity is 19.87 µM in the assay with SK-BR-3 and 12.07 µM in the assay with MCF7.
Regarding `COc1cc(C2Oc3cc(/C=C/C(=O)c4c(O)cccc4O)ccc3OC2CO)ccc1O` (configuration not stated), the Activity in the assay with SK-BR-3 was found to be 25.03 µM; in the assay on MCF7, 22.58 µM.
Regarding `COc1cc(C2Oc3cc([C@H]4Oc5cc(O)cc(O)c5C(=O)[C@@H]4O)ccc3OC2CO)ccc1O` (stereo in doubt), the inhibition entry in assay [1], in assay [2], in assay [4], in assay [5], in assay [6] and in assay [7] was “Active” in each case. In addition, in [3], the inhibition entry was “Dose-dependent effect”. In addition, in the assay listed under Oryctolagus cuniculus, the inhibition entry was “inactive”.
On to `COc1cc(C2Oc3cc([C@H]4Oc5cc(O)cc(O)c5C(=O)[C@@H]4O)ccc3OC2CO)ccc1O` (stereo in doubt) [SILIBININ], for which the Activity with SK-BR-3 was 197 µM; with MCF7, 222.8 µM.
For `COc1cc(C2Oc3cc(/C=C/C(=O)c4cc(O)ccc4O)ccc3OC2CO)ccc1O` (configuration not stated), the Activity worked out at 35.84 µM in the assay with SK-BR-3 and 12.17 µM with MCF7.
As for `COc1cc(C2Oc3cc(C4CC(=O)c5c(O)cc(O)cc5O4)ccc3OC2CO)ccc1O` (configuration not stated), the Activity was determined as 101.2 µM in the assay with SK-BR-3 and 104.2 µM with MCF7.
Regarding `COC1=C2C[C@@H](C)C[C@H](OC)[C@H](O)[C@@H](C)/C=C(\C)[C@H](OC(N)=O)[C@@H](OC)/C=C\C=C(/C)C(=O)NC(=CC1=O)C2=O`, the inhibition result in [8] and in [9] was “Active” in each case.
As for `COc1cc(C2Oc3cc(C4CC(=O)c5ccc(O)cc5O4)ccc3OC2CO)ccc1O` (configuration not stated), the Activity in the assay with SK-BR-3 came to 41.91 µM; in the assay on MCF7 it was 41.58 µM.
For the molecule `COc1cc(C2Oc3cc(C4Oc5ccc(O)cc5C(=O)C4O)ccc3OC2CO)ccc1O` (configuration not stated), the Activity was 13.41 µM in the assay with SK-BR-3 and 17.8 µM in the assay with MCF7.
On to `COc1cc(C2Oc3cc(C4CC(=O)c5cc(O)ccc5O4)ccc3OC2CO)ccc1O` (configuration not stated), for which the Activity was 15.63 µM in the assay on SK-BR-3 and 15.62 µM in the assay on MCF7. Further, the inhibition entry in assay [10], in assay [11], in assay [12] and in assay [13] was “Dose-dependent effect” in each case.
For `COc1cc(C2Oc3cc(C4Oc5cccc(O)c5C(=O)C4O)ccc3OC2CO)ccc1O` (configuration not stated), the Activity with SK-BR-3 came out at 11.9 µM; with MCF7 it was 17.66 µM.
As to `COc1cc(C2Oc3cc(/C=C/C(=O)c4c(O)cc(O)cc4O)ccc3OC2CO)ccc1O` (configuration not stated), the Activity in the assay on SK-BR-3 was determined as 111.4 µM; with MCF7 it was 109.3 µM.
As to `O=C1c2c(O)cc(O)cc2OC(c2ccc3c(c2)OC(c2ccc(O)cc2)C(CO)O3)C1O` (configuration not stated), the Activity with SK-BR-3 is 210.6 µM; in the assay with MCF7 it was 138.7 µM.
For the molecule `COc1cc(C2Oc3cc(C4Oc5cc(O)ccc5C(=O)C4O)ccc3OC2CO)ccc1O` (configuration not stated), the Activity with SK-BR-3 came to 16.04 µM; with MCF7, 11.92 µM.
Regarding `COc1cc(C2Oc3cc(C4Oc5ccccc5C(=O)C4O)ccc3OC2CO)ccc1O` (configuration not stated), the Activity turned out to be 11.12 µM in the assay on SK-BR-3 and 13.42 µM in the assay with MCF7. For the same molecule, the inhibition result in assay [10], in assay [11], in [12] and in [13] was “Dose-dependent effect” in each case.
Take `COc1cc(C2Oc3cc(C4CC(=O)c5ccccc5O4)ccc3OC2CO)ccc1O` (configuration not stated): the Activity was determined as 16.25 µM in the assay with SK-BR-3 and 13.66 µM in the assay with MCF7.
For the molecule `COc1cc(C2Oc3cc(C4CC(=O)c5c(O)cccc5O4)ccc3OC2CO)ccc1O` (configuration not stated), the Activity in the assay on SK-BR-3 worked out at 47.73 µM; in the assay on MCF7, 50.32 µM.
Taken in the same sequence, the figures for `COc1cc(C2Oc3cc(/C=C/C(=O)c4ccc(O)cc4O)ccc3OC2CO)ccc1O` (configuration not stated) were 37.14 µM and 16.91 µM.
